Bioassay records as filed in PubChem.
The list is not random: actives were taken first. Their share in the collection is about 1.5%.
CXCR6 inh: inhibitors of human CXCR6 receptor. CHO-K1 PathHunter CXCR6 beta-arrestin, luminescence. O00574. inhibition, % at 20 µM. 0.36% of 360,000 active; in the data active = inhibition above about 34%, passing the limit was not always enough;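 note: antagonist mode with CXCL16 agonist at 10 nM final; 0% = 10 nM CXCL16 with DMSO and 100% = unstimulated wells without agonist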
Target sequence (O00574 whole entry, looked up): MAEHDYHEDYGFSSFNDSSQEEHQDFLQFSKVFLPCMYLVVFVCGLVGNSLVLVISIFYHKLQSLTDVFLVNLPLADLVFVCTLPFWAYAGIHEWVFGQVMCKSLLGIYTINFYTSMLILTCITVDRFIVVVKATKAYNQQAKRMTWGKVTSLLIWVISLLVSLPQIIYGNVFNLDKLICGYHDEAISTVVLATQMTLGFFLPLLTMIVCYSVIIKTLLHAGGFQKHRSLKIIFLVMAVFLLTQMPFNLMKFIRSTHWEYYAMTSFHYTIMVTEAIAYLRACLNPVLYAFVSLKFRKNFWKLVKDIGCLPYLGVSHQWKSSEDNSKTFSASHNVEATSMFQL
iPSC survival up: increases survival of single human iPS cells | 0.044% of 360,000 active | hiPSC single-cell survival, ATPlite luminescence; 100% = ROCK inhibitor wells, 0% = DMSO | AID 602274 | survival enhancement, % at 20 µM; in the data active = survival enhancement above about 18%;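 note: cells exposed to compounds for 16 hours before the ATP read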
CCR6 antagonist: blocks CCL20-driven beta-arrestin recruitment at human CCR6; inhibition, % at 20 µM; 0.49% of 340,000 active; P51684; CHO-K1 CCR6 PathHunter beta-arrestin, luminescence, CCL20-stimulated;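 active = compounds whose inhibition of the agonist-driven luminescence signal at 20 µM reaches about 50%, limit read from the data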;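 note: cells stimulated with CCL20 at 14 nM final; plate controls were DMSO with CCL20 for no effect and DMSO without agonist for full effect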
APJ ag: agonists of human APJ apelin receptor | 0.11% of 330,000 active | P35414 | activation, % at 20 µM | CHO-K1 APJ PathHunter beta-arrestin, luminescence; 0% DMSO wells, 100% apelin | AID 2520;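 active = activation more than six SD over the plate average, tested at 20 µM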;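 note: 0% = DMSO alone and 100% = apelin-13 at 10 nM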
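Assay system: CHO-K1 APJ beta-arrestin complementation cell line / Compound: single test compound dose, 20 µM final, 1% DMSO / Times: overnight seeding, 90 min compound at 25 °C, 1 h detection / Technique: beta-gal luminescence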
APJ antag: antagonists of human APJ apelin receptor | P35414 | CHO-K1 APJ beta-arrestin complementation, luminescence | inhibition, % at 20 µM | 0.32% of 330,000 active | AID 2521;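 active = inhibition above about 40% at 20 µM, limit read from the data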;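 note: cells challenged with 10 nM apelin-13 agonist together with compound; plate controls were apelin-13 plus DMSO wells for no effect and DMSO wells lacking apelin-13 for full effect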
EBI2 block: EBI2 (human) antagonism. inhibition, % at 5 µM. P32249. 0.81% of 360,000 active. EBI2 beta-arrestin recruitment, luminescence, 7a,25-OHC stimulated; in the data active = inhibition above about 38%;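 note: enzyme fragment complementation signal reports receptor beta-arrestin coupling in cells; 0% = agonist plus DMSO wells and 100% = wells without agonist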
Target sequence (P32249 whole entry, looked up, the tested form may be a part): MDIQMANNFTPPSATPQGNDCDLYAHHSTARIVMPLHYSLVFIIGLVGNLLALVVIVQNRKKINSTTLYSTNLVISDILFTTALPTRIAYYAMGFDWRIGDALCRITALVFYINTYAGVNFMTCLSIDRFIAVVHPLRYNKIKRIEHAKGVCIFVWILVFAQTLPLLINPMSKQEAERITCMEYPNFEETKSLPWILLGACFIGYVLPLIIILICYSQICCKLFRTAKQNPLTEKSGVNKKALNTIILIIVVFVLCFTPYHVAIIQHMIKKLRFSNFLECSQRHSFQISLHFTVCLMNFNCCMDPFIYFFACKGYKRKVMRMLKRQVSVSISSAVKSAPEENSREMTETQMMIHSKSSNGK
EBI2 conf: confirmation of human EBI2 receptor antagonists; 29% of 2,400 active; shares compounds with EBI2 block; inhibition, % at 5 µM; EBI2 beta-arrestin luminescence, 7a,25-OHC antagonism;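 active = inhibition of at least 50%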
EBI2 agonist: EBI2 agonism counter-screen | shares compounds with EBI2 block | EBI2-expressing cells, agonist mode, luminescence, 60 min; 0% vehicle, 100% 7α,25-dihydroxycholesterol control | activation, % at 5 µM | 2,400 tested, under 10 active;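 active = activation of at least 50%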
bGal cs: inhibits E. coli beta-galactosidase, counter-screen for EBI2 antagonists | inhibition, % at 5 µM | purified beta-galactosidase, luminescent Galacton Star, 15 min | shares compounds with EBI2 block | 1% of 2,400 active;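 active = replicate-average signal at least 3 plate SD below neutral wells, shown as high inhibition, flagging enzyme-inhibiting false positives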;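 note: 0% = DMSO wells with enzyme and 100% = wells lacking enzyme; higher means stronger loss of beta-gal luminescence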
* = called active by the depositor.

What do the screens show for `O=C(Nc1ccc(Oc2ccccc2)nc1)C1CCCCN1Cc1ccc(OCCO)cc1` (stereo not drawn)?
CXCR6 inh: -10.5; iPSC survival up: 1.0; CCR6 antagonist: 1.5; APJ ag: 10.3; APJ antag: -22.2; EBI2 block: 66.1*; EBI2 conf: 42.1; EBI2 agonist: -1.1; bGal cs: 11.6

What do the screens show for `C=CCN1C(=O)/C(=N/n2cnnc2)c2ccccc21`?
CXCR6 inh: 5.7; iPSC survival up: -0.1; CCR6 antagonist: 20.7; APJ ag: -2.9; APJ antag: 9.3; EBI2 block: -8.1

How did Cc1ccc(CS(=O)Cc2ccc(C(=O)NCc3ccc(OC(C)C)cc3)o2)cc1 (stereo not drawn) do in these assays?
CXCR6 inh: 3.2; iPSC survival up: 1.2; CCR6 antagonist: 2.0; APJ ag: 5.8; APJ antag: 16.1; EBI2 block: -2.6

Results for O=C1C=C(c2cccc(Cl)c2)C[C@@H](c2ccc(Cl)cc2)C1 ?
CXCR6 inh: 2.3; iPSC survival up: 5.9; CCR6 antagonist: 24.9; APJ ag: -3.4; APJ antag: -5.2; EBI2 block: 53.0*; EBI2 conf: 25.2; EBI2 agonist: -1.9; bGal cs: -6.2

Results for CCN(CC)S(=O)(=O)c1ccc2c(c1)nc(SCC(=O)N1CCCCCC1)n2-c1ccc(OC)cc1 ?
CXCR6 inh: 11.4; iPSC survival up: 2.4; CCR6 antagonist: 14.6; APJ ag: 0.9; APJ antag: 11.9; EBI2 block: 47.1*; EBI2 conf: 56.4*; EBI2 agonist: 1.1; bGal cs: 1.3

Results for Nc1sc(-c2ccccc2)cc1C(=O)N1CCNCC1 ?
EBI2 block: 46.0*; EBI2 conf: 32.6; EBI2 agonist: 0.4; bGal cs: 10.5

How did Cc1cc(=O)n2[nH]c(=O)c(N=Nc3ccccc3)c2[nH]1 do in these assays?
CXCR6 inh: 18.5; iPSC survival up: -3.1; CCR6 antagonist: 28.1; APJ ag: -2.1; APJ antag: 25.2; EBI2 block: 2.7

How did COc1ccc(C(=O)Nc2c(N)nc[nH]c2=O)cc1 do in these assays?
CXCR6 inh: 3.4; iPSC survival up: 0.6; CCR6 antagonist: 5.7; APJ ag: 3.4; APJ antag: 4.1; EBI2 block: -4.0

How did C=CCn1c(=O)c2ccc(C(=O)NCc3ccccc3)cc2n(Cc2cccc(Cl)c2)c1=O do in these assays?
CXCR6 inh: 11.5; iPSC survival up: 0.2; CCR6 antagonist: 26.4; APJ ag: -3.9; APJ antag: -3.2; EBI2 block: 54.9*; EBI2 conf: 44.6; EBI2 agonist: 1.9; bGal cs: 2.5

What do the screens show for `Nc1c2c(=O)[nH]c(O)cc2nn1-c1ccccc1`?
CXCR6 inh: -10.8; iPSC survival up: 0.7; CCR6 antagonist: -3.9; EBI2 block: -20.7

How did Cc1cc2c(cc1C)-c1c(ssc1=Nc1ccc(S(N)(=O)=O)cc1)C(C)(C)N2 do in these assays?
CXCR6 inh: 8.3; iPSC survival up: -0.4; CCR6 antagonist: 31.9; APJ ag: -3.4; APJ antag: 16.8; EBI2 block: 53.1*; EBI2 conf: 58.5*; EBI2 agonist: -1.2; bGal cs: -9.9

What do the screens show for `CSc1ccc(/C=N/NC(=O)CN2CCN(Cc3ccccc3)CC2)cc1`?
CXCR6 inh: -5.6; iPSC survival up: -0.3; CCR6 antagonist: 12.9; APJ ag: -1.1; APJ antag: -9.3; EBI2 block: 49.6*; EBI2 conf: 42.0; EBI2 agonist: 0.1; bGal cs: -11.4

How did CSc1ccc(OC2(C)CCN(Cc3ccc4c(c3)OCCO4)C2)cc1 (stereo not drawn) do in these assays?
CXCR6 inh: -5.7; iPSC survival up: 1.0; EBI2 block: 5.7

Results for C/C(=N\NC(=O)COc1ccccc1-c1ccccc1)c1cccnc1 ?
CXCR6 inh: -0.6; iPSC survival up: 0.3; CCR6 antagonist: 6.5; APJ ag: 3.7; APJ antag: -8.4; EBI2 block: 2.4

How did CCOC(=O)N1CCN(C(=O)c2cc3cc(C)ccc3[nH]2)CC1 do in these assays?
CXCR6 inh: 6.1; iPSC survival up: -0.4; CCR6 antagonist: -13.8; APJ ag: -2.6; APJ antag: -4.9; EBI2 block: 88.1*; EBI2 conf: 67.2*; EBI2 agonist: 0.2; bGal cs: 7.5

How did CCOC(=O)c1ccc(S(=O)(=O)N2CCN(C(=O)c3cc(=O)c4ccccc4o3)CC2)cc1 do in these assays?
CXCR6 inh: 7.9; iPSC survival up: 0.2; CCR6 antagonist: 11.3; APJ ag: -3.0; APJ antag: 1.2; EBI2 block: 59.8*; EBI2 conf: 27.0; EBI2 agonist: 0.2; bGal cs: 6.7

How did O=C1C=C(c2ccc(Oc3ccccc3)cc2)C[C@@H](c2ccc(Cl)cc2)C1 do in these assays?
CXCR6 inh: 0.8; iPSC survival up: 1.0; CCR6 antagonist: 13.8; APJ ag: -0.8; APJ antag: 8.4; EBI2 block: 14.2

What do the screens show for `c1ccc(-c2cc3nc(NCC4CC4)nc(NCC4CCCCC4)c3s2)cc1`?
CXCR6 inh: 7.5; iPSC survival up: -4.1; EBI2 block: 56.2*; EBI2 conf: 37.6; EBI2 agonist: 1.9; bGal cs: 5.4

How did O=C1CC(c2ccccc2)CC2=C1C=Nc1ccccc1N2 (stereo not drawn) do in these assays?
CXCR6 inh: 8.1; iPSC survival up: -0.7; CCR6 antagonist: -8.2; APJ ag: 2.5; APJ antag: 14.8; EBI2 block: 52.6*; EBI2 conf: 20.6; EBI2 agonist: 0.9; bGal cs: 1.4

Results for CCOc1ccc(S(=O)(=O)N2CCN(C(=O)c3cc4ccccc4o3)CC2)cc1 ?
CXCR6 inh: 0.3; iPSC survival up: -0.3; CCR6 antagonist: 34.6; APJ ag: 0.0; APJ antag: -5.3; EBI2 block: 85.9*; EBI2 conf: 56.5*; EBI2 agonist: 1.7; bGal cs: 9.4

Results for COc1cccc(CN(C)C(=O)c2ccc(NC(=O)CC3SC(N4CCCC4)=NC3=O)cc2)c1OC (stereo not drawn) ?
CXCR6 inh: -0.2; iPSC survival up: -0.1; CCR6 antagonist: -0.8; APJ ag: -3.1; APJ antag: 8.2; EBI2 block: 1.9
